According to paper PMC4180220 (Drug metabolism letters, 2012):
Entries after “also recorded” stand apart in the source; their conditions may differ. Like-named read-outs stand apart in the source and are kept apart here.

Legend:
Assay type in all cases: biochemical
human P450 1A2 = molecular target: T1, human P450 1A2 (Homo sapiens, UniProt P05177); assay: Methoxyresorufin O-demethylation
T1 sequence (P05177 1-516): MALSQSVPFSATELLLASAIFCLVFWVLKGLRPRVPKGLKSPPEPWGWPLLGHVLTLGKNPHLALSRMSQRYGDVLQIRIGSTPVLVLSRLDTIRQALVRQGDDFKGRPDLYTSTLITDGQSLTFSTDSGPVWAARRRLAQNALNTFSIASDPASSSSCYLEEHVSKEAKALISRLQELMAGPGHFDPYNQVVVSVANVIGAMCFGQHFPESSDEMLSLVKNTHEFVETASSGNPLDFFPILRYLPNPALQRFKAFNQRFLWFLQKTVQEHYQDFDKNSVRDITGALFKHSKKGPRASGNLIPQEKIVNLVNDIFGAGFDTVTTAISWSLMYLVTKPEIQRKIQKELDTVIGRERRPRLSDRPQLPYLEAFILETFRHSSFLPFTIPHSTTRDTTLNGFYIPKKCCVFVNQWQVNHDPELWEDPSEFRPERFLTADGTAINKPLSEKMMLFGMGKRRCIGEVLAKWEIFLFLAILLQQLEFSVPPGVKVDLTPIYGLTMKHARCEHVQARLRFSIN

P450 1A1 [1] = molecular target: T2, P450 1A1 (Homo sapiens, UniProt P04798); assay: Ethoxyresorufin O-deethylation
T2 sequence (P04798 1-512): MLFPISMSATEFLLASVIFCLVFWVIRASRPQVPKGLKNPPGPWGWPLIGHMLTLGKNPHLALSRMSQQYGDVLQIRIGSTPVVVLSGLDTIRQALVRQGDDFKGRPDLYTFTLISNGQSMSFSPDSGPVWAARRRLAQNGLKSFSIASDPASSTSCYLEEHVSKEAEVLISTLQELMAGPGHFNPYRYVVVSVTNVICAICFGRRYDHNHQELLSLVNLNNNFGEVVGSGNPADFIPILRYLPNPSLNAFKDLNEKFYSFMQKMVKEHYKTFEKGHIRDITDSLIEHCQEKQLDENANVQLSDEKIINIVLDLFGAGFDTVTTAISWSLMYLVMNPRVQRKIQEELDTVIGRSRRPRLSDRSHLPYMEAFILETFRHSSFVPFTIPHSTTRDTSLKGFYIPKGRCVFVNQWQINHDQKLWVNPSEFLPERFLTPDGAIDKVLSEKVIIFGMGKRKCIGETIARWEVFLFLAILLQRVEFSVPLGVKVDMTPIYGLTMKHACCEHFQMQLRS

human P450 2A6 = molecular target: T3, human P450 2A6 (Homo sapiens, UniProt P11509); assay: Coumarin 7-hydroxylation inhibition assay
T3 sequence (P11509 1-494): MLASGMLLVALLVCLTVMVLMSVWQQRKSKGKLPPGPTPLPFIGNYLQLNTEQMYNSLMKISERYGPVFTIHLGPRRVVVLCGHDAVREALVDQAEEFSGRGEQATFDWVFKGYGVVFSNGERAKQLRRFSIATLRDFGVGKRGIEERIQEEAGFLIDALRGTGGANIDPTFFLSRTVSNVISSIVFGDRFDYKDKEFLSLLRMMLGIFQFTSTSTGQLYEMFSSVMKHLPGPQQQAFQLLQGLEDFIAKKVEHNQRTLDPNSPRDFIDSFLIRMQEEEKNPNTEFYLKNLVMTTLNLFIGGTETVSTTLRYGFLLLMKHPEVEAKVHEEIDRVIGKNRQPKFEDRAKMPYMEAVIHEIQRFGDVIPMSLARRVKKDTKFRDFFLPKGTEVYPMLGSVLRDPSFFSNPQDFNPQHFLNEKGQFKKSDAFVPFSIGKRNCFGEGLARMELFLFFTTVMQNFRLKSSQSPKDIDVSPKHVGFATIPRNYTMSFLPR

P450 1A1 [2] = molecular target: T2, P450 1A1; assay: Mechanism-based inhibition of P450 1A1; settings: NADPH-dependency assay
Outline: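 Human P450 1A1 supersomes (5 nM final) pre-incubated 5 min at 37°C with the test compound at varied concentrations in 0.1 M potassium phosphate pH 7.6 with MgCl2, with or without NADPH regenerating system. Reaction started with resorufin ethyl ether (5 μM final) plus buffer or the regenerating system. Resorufin formation followed at 535 nm ex/585 nm em, 37°C; DMSO controls.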

rat P4502B1 = molecular target: T4, rat P4502B1 (Rattus norvegicus, UniProt P00176); assay: Pentoxyresorufin O-depentylation
T4 sequence (P00176 1-491): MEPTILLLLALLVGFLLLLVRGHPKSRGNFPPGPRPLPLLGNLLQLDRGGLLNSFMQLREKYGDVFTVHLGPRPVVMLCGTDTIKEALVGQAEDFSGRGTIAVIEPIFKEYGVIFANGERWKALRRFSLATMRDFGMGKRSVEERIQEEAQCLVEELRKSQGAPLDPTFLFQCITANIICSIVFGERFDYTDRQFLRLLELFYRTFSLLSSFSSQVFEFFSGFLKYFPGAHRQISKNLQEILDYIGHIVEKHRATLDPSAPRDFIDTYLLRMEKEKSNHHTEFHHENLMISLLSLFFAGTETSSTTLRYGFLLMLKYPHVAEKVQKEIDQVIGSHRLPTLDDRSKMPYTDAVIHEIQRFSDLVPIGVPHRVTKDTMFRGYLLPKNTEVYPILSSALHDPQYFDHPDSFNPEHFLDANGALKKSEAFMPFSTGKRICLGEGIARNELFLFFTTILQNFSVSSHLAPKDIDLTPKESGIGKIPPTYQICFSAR
Outline: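 Rat P450 2B1 supersomes (5 nM final) and resorufin pentyl ether (5 μM final) in 0.1 M potassium phosphate pH 7.6 with MgCl2; test compound in DMSO. Started with NADPH regenerating system (NADP+, glucose-6-phosphate, G6P dehydrogenase), 37°C. Resorufin fluorescence (535/585 nm) progress curves fit second-order; linear coefficient taken as activity.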

[3] = compounds of this study, log conversion of the IC50
[4] = read-out: IC50 2A6, human P450 2A6 supersomes, coumarin 5 μM, Dixon plot

Row | SMILES | Actual (EL) logIC50 (9-logIC50), P450 1A2 (human P450 1A2; [3]) | Actual (EL) logIC50 (9-logIC50), P450 1A1 (P450 1A1 [1]; [3]) | IC50 (human P450 2A6; [4]) [µM] | other results
1 | O=c1cc(-c2ccc(O)cc2)oc2ccccc12 [4′-HF, reference compound] | 5.1858 | 4.7378 | > 50 | –
2 | O=c1cc(-c2cccc(O)c2)oc2ccccc12 [3′-HF, reference compound] | 5.0353 | 5.3010 | > 50 | –
3 | C#CCOc1cccc(-c2cc(=O)c3ccccc3o2)c1 [3′-PF, 3′-flavone propargyl ether] | 6.1739 | 7.6990 | > 10 | Mechanism-based inhibition of P450 1A1 (in words) (P450 1A1 [2]): ability to cause mechanism-based inhibition; also recorded: exhibited mechanism-based inhibition
4 | C#CCOc1ccc(-c2cc(=O)c3ccccc3o2)cc1 [4′-PF, 4′-flavone propargyl ether] | 5.8962 | 6.1871 | > 10 | –
5 | O=c1cc(-c2ccccc2O)oc2ccccc12 [2′-HF, reference compound] | 5.0273 | 4.7518 | > 50 | –
6 | C#CCOc1ccc2c(c1)OC(c1ccccc1)CC2=O (centres unmarked) [Compound 7-PFN, 7-flavanone propargyl ether] | – | – | – | Actual (EL) logIC50 (9-logIC50), P450 1A2 (human P450 1A2): 6.0132; IC50 (human P450 1A2): 0.97 µM; Actual (EL) logIC50 (9-logIC50), P450 1A1 (P450 1A1 [1]): 5.2233; IC50 (P450 1A1 [1]): 5.98 µM; IC50 (human P450 2A6): > 10 µM
7 | C#CCOc1ccc2c(c1)C(=O)CC(c1ccccc1)O2 (centres unmarked) [Compound 6-PFN, 6-flavanone propargyl ether] | – | – | – | Inhibition of P450 2B1 (in words) (rat P4502B1): inhibited; IC50 (human P450 1A2): > 10 µM; Inhibition of P450 1A2 (in words) (human P450 1A2): did not show inhibition; Actual (EL) logIC50 (9-logIC50), P450 1A1 (P450 1A1 [1]): 5.2388; IC50 (P450 1A1 [1]): 5.77 µM; IC50 (human P450 2A6): > 10 µM
8 | C#CCOc1ccccc1-c1cc(=O)c2ccccc2o1 [2′-PF, 2′-flavone propargyl ether] | 5.8894 | 6.2518 | > 10 | Inhibition of P450 2B1 (in words) (rat P4502B1): inhibited
9 | O=c1cc(-c2ccccc2)oc2cc(O)ccc12 [Compound 7-HF, 7-hydroxy flavone, reference compound] | – | – | – | IC50 (rat P4502B1): > 50 µM; IC50 (human P450 1A2): 2.55 µM; Mechanism-based inhibition of P450 1A1 (in words) (P450 1A1 [2]): exhibited mechanism-based inhibition; IC50 (P450 1A1 [1]): 6.79 µM; IC50 (human P450 2A6): > 50 µM
10 | O=c1cc(-c2ccccc2)oc2cccc(O)c12 [Compound 5-HF, 5-hydroxy flavone, reference compound] | – | – | – | IC50 (rat P4502B1): > 50 µM; IC50 (human P450 2A6): > 50 µM
11 | C#CCOc1ccc2c(=O)cc(-c3ccccc3)oc2c1 [Compound 7-PF, 7-flavone propargyl ether] | – | – | > 10 | –
12 | C#CCOc1cccc2oc(-c3ccccc3)cc(=O)c12 [Compound 5-PF, 5-flavone propargyl ether] | 6.4202 | 5.7959 | > 10 | –
13 | O=c1cc(-c2ccccc2)oc2ccc(O)cc12 [Compound 6-HF, reference compound] | 5.1599 | 4.9080 | > 50 | –
14 | C#CCOc1ccc2oc(-c3ccccc3)cc(=O)c2c1 [Compound 6-PF, 6-flavone propargyl ether] | – | 6.4318 | > 10 | –
